As a reminder, the pKi is −log10 of the Ki, conventionally taken in molar units. A word on the pIC50: it is the negative decadic logarithm of the IC50, by convention in mol/L.

This passage reports Ki, IC50 and PF50 results from ChEMBL document CHEMBL1132951, “Resistance-modifying agents. 9. Synthesis and biological properties of benzimidazole inhibitors of the DNA repair enzyme poly(ADP-ribose) polymerase” (J Med Chem, 2000).

Structures are written as SMILES. pIC50, pKi: −log10 of the molar value.

Assay [1] addresses T1, Poly [ADP-ribose] polymerase 1 (Homo sapiens, UniProt P09874).
In assay [2] the target is T1, Poly [ADP-ribose] polymerase 1. Nature of the assay: In vitro inhibition against human full length PARP protein; IA means inactive. In short, it runs like this: (§1)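 Baculovirus-expressed, purified human full-length PARP (20 nM) with DNase I-activated calf thymus DNA (10 μg/mL) and NAD+ (500 μM, with [32P]NAD+). Run in 50 mM Tris pH 8.0, 10 mM MgCl2, 1 mM TCEP, 2% DMSO, 25 °C, 5 min (linear to 8 min). Stopped with ice-cold TCA and filtered. Acid-insoluble [32P]ADP-ribose read by phosphorimager. Ki from competitive-inhibition fit; tight-binding equation where needed.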

The target is the same in assay [3]. Nature of the assay: In vitro inhibition against human full length PARP protein. The essentials: as §1
The subject of assay [4] is A2780. The experiment in a line: Potentiation of growth inhibition of A2780 by compound alone in experiment 1. Format: functional, cell-based. As to conditions: Homo sapiens; call rule not given here. The essentials: (§2)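 A2780 cells were grown in HEPES-RPMI 1640 + 10% FCS and seeded at 2.0–2.5 × 10^3 per well. After overnight attachment (16–24 h) they were exposed for 72 h to graded temozolomide or topotecan ± 10 μM PARP inhibitor (1% DMSO). Sulforhodamine B read at 570 nm, 5 replicate wells, % of matched control. IC50 by nonlinear regression; potentiation is IC50 alone over IC50 with inhibitor.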

Assay [5] has as its system A2780. Nature of the assay: Potentiation of growth inhibition of A2780 cells by compound alone in experiment 2. As to conditions: Homo sapiens. The assay is classed as functional, cell-based. The essentials:
as §2

For assay [6], the system named is A2780. Nature of the assay: Potentiation of growth inhibition of A2780 cells along with 10 uM NU1085 in experiment 1. The assay is classed as functional, cell-based. As to conditions: Homo sapiens. The essentials: as §2
In assay [7] the test system is A2780. The experiment in a line: Potentiation of growth inhibition of A2780 cells along with 10 uM NU1085 in experiment 2. Format: functional, cell-based. The conditions noted are these: Homo sapiens. The essentials:
as §2

Assay [8] relates to A2780. Nature of the assay: Potentiation factor at 50% growth inhibition (IC50 of compound to that of compound along with PARP inhibitor) in experiment 1. The assay is classed as functional, Homo sapiens. In short, it runs like this:
as §2

The test system of assay [9] is A2780. The experiment in a line: Potentiation factor at 50% growth inhibition (IC50 of compound to that of compound along with PARP inhibitor) in experiment 2. The assay is classed as functional, Homo sapiens. In short, it runs like this: as §2
Assay [10] concerns A2780. The experiment in a line: Potentiation of growth inhibition of A2780 cells by compound alone in experiment 1. The assay is classed as functional, cell-based. As to conditions: Homo sapiens. The essentials:
as §2

T1 sequence (P09874 whole entry): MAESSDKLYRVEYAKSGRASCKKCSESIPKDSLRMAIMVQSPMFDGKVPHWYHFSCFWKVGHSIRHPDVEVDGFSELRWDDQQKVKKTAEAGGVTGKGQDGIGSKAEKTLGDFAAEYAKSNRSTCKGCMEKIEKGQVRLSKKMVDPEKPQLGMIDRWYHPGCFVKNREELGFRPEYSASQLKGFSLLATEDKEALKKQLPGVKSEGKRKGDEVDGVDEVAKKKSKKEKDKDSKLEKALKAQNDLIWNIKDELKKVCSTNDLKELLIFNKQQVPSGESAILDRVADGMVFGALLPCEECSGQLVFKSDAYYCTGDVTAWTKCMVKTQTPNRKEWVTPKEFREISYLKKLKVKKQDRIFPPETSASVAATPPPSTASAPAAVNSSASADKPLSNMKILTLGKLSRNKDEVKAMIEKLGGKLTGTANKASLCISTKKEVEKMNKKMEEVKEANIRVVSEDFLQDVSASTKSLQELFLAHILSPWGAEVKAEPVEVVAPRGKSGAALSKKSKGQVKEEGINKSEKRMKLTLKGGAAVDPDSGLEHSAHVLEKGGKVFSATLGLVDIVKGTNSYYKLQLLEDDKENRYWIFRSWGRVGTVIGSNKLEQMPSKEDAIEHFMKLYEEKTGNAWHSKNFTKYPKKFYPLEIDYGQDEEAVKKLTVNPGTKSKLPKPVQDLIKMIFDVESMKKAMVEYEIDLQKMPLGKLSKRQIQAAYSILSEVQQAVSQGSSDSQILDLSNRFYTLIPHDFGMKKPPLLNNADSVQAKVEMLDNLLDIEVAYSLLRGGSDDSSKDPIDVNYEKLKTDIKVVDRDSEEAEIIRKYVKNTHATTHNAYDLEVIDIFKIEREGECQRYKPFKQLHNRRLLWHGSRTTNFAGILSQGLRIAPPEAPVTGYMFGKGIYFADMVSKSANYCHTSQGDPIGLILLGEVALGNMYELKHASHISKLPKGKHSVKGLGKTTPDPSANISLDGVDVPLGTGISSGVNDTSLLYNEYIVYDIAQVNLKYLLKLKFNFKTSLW

In assay [1], `Cc1nc2c(C(N)=O)cccc2[nH]1` gave a pKi of 7.00.
For `CNC(=O)c1cccc2[nH]c(-c3ccc(O)cc3)nc12`, in assay [2], the Ki result was “Not Active”.
Turning to `NC(=O)c1cccc2nc(-c3ccc(O)cc3)[nH]c12`, the pKi in assay [1] is 8.22.
`COc1ccc(-c2nc3c(C(N)=O)cccc3n2C)cc1`: the pKi in [1] is 7.49.
Still for that read-out and setting: for `COc1ccc(-c2nc3c(C(N)=O)cccc3[nH]2)cc1` the value was 8.17; for `NC(=O)c1cccc2nc(-c3ccc(Cl)cc3)[nH]c12`, 8.52.
`CNC(=O)c1cccc2[nH]c(-c3ccc(OC)cc3)nc12`: in assay [2], the Ki entry is listed as “Not Active”.
In [1], `COc1cc(-c2nc3c(C(N)=O)cccc3[nH]2)cc(OC)c1OC` had a pKi of 6.87.
Still for that read-out and setting: for `NC(=O)c1cccc2[nH]c(-c3cccc(Cl)c3)nc12` the value was 8.08; for `NC(=O)c1cccc2[nH]c(C(F)(F)F)nc12`, 6.46.
The same measure, in the same setting: next, `NC(=O)c1cccc2[nH]c(-c3ccc(CO)cc3)nc12`: 8.80; `NC(=O)c1cccc2[nH]c(-c3ccccc3CO)nc12`: 7.97; `COc1ccc(-c2nc3c(C(N)=O)cccc3[nH]2)cc1OC`: 8.27.
On the same count and under the same terms, for `NC(=O)c1cccc2[nH]c(-c3ccccc3F)nc12` the value was 8.05.
Turning to `NC(=O)c1cccc2[nH]cnc12`, the pKi in assay [1] was 7.02.
The compound `CCOC(=O)c1ccc(-c2nc3c(C(N)=O)cccc3[nH]2)cc1` had a negative logarithm of the Ki (pKi) in assay [1] of 8.09.
In the case of `COc1cc(-c2nc3c(C(N)=O)cccc3[nH]2)ccc1O`, the pKi in [1] was 7.89.
The same measure, in the same setting: for `C=CCOc1cc(-c2nc3c(C(N)=O)cccc3[nH]2)ccc1OC` the value was 8.03; for `NC(=O)c1cccc2nc(-c3ccc(N)cc3)[nH]c12`, 7.96.
The same measure, in the same setting: next, `CN(C)c1ccc(-c2nc3c(C(N)=O)cccc3[nH]2)cc1`: 8.24; `NC(=O)c1cccc2[nH]c(-c3ccccc3C(F)(F)F)nc12`: 6.72.
Compound `NC(=O)c1cccc2[nH]c(-c3ccc(C(F)(F)F)cc3)nc12` had a pKi in assay [1] of 8.92.
On the same count and under the same terms, for `NC(=O)c1cccc2[nH]c(-c3ccc(C(=O)O)cc3)nc12` the value was 6.54.
The same measure, in the same setting: for `NC(=O)c1cccc2[nH]c(-c3ccccc3Cl)nc12` the value was 8.03.
On the same count and under the same terms, for `NC(=O)c1cccc2[nH]c(-c3cccc(C(F)(F)F)c3)nc12` the value was 8.10.
Consider `N#Cc1ccc(-c2nc3c(C(N)=O)cccc3[nH]2)cc1`, for which, in assay [1], the pKi is 8.40.
The same measure, in the same setting: for `NC(=O)c1cccc2[nH]c(-c3cccc(O)c3)nc12` the value was 8.20; for `O=C(O)c1cccc2[nH]c(-c3ccc(O)cc3)nc12`, 5.00.
Still for that read-out and setting: next, `NC(=O)c1cccc2[nH]c(-c3cccc(CO)c3)nc12`: 8.17; `NC(=O)c1cccc2[nH]c(-c3ccc4c(c3)OCO4)nc12`: 8.23; `COc1ccc(-c2nc3c(C(N)=O)cccc3[nH]2)cc1O`: 8.70.
`COc1ccc(-c2nc3c(C(N)=O)cccc3n2C(=O)OCc2ccccc2)cc1` had a negative logarithm of the Ki (pKi) in assay [1] of 6.28.
Compound `NC(=O)c1cccc2[nH]c(-c3ccc([N+](=O)[O-])cc3)nc12` showed a pKi in assay [3] of 8.10.
For `CC(C)[Si](OCc1ccc(-c2nc3c(C(N)=O)cccc3[nH]2)cc1)(C(C)C)C(C)C`, in assay [1], the pKi is 7.07.
`COc1ccccc1-c1nc2c(C(N)=O)cccc2[nH]1` had a negative logarithm of the Ki (pKi) in assay [1] of 6.90.
With `Cn1nnc2c(C(N)=O)ncn2c1=O` [TEMOZOLOMIDE], the pIC50 in [4] is 3.28; in [5] it was 3.43; in assay [6], 3.73; in assay [7], 3.74. For the same compound, the PF50 in assay [8] turned out to be 2.8; in assay [9] it was 2.
Consider `CC[C@@]1(O)C(=O)OCc2c1cc1n(c2=O)Cc2cc3c(CN(C)C)c(O)ccc3nc2-1` [TOPOTECAN], for which the negative logarithm of the IC50 (pIC50) in [10] was 4.65; in [5], 4.66; in assay [6], 5.11; in assay [7], 5.06. For the same compound, the PF50 in [8] worked out at 2.9; in assay [9], 2.5.
